{"data": "Measurements of several laboratories", "MAP2K7": "Dual specificity mitogen-activated protein kinase kinase 7 (MAP2K7, Homo sapiens, UniProt O14733)", "CDK9": "Cyclin-dependent kinase 9 (CDK9, Homo sapiens, UniProt P50750)", "CDK1": "Cyclin-dependent kinase 1 (CDK1, Homo sapiens, UniProt P06493)"}
{"Structure (SMILES)": "CC(=O)ON=C1C=CC(=C(C#N)c2ccccc2)C=C1", "target": "Dual specificity protein kinase CLK1 (Clk1, Mus musculus, UniProt P22518)", "test": "enzyme activity, inhibitor, ADP detection", "setting": "20 µM", "endpoint": "activity vs control", "value": "99%"}
{"Structure (SMILES)": "Cc1cc(O)c(-c2ccc([C@@H](C)CN(C)C)cc2)c2c1[nH]c(=O)c1sccc12", "target": "MAP2K7", "test": "enzyme activity, inhibitor", "setting": "0.1 µM", "endpoint": "inhibition", "value": "4.47%"}
{"Structure (SMILES)": "Cc1cc2c(C(N)=O)c(N)n(-c3c(C)ccc(O)c3C)c2nc1C", "target": "Proto-oncogene tyrosine-protein kinase Src (SRC, Homo sapiens, UniProt P12931)", "test": "enzyme activity, inhibitor, TR-FRET", "setting": "10 µM", "endpoint": "inhibition", "value": "101%"}
{"Structure (SMILES)": "C#Cc1cc(-c2cc(Nc3nc(N[C@@H](C)c4ccc(F)cn4)ncc3Cl)n[nH]2)ccc1C=O", "target": "Phosphorylase b kinase gamma catalytic chain, skeletal muscle/heart isoform (PHKG1, Homo sapiens, UniProt Q16816)", "test": "enzyme activity, inhibitor", "setting": "0.2 µM", "endpoint": "inhibition", "value": "80.2%"}
{"Structure (SMILES)": "CN1C(=O)CCC(N2C(=O)c3cc4c(cc3C2=O)CN(CCCCCCCC(=O)N2CCC(C(=O)Nc3ncc(SCc5ncc(C(C)(C)C)o5)s3)CC2)C4)C1=O (stereo not shown)", "target": "CDK9", "test": "protein level, degrader, western blot", "test system": "TC-71", "setting": "25 nM", "endpoint": "inhibition", "value": "5.1%"}
{"Structure (SMILES)": "CCN(CC)CCNC(=O)c1ccc(NCN2C(=O)NC(c3ccccc3)(c3ccccc3)C2=O)cc1", "target": "Mitogen-activated protein kinase 3 (MAPK3, Homo sapiens, UniProt P27361)", "test": "enzyme activity, inhibitor, ADP detection", "setting": "10 µM", "endpoint": "inhibition", "value": "43.6%"}
{"Structure (SMILES)": "NC/C(=C\\F)COc1cccc(Cn2c(=S)[nH]c(=O)c3[nH]cnc32)c1", "target": "Myeloperoxidase (Mus musculus, UniProt P11247)", "test": "enzyme activity, inhibitor", "setting": "10 µM", "endpoint": "remaining activity", "value": "-4.18%"}
{"Structure (SMILES)": "C1=C/COCc2cc(ccc2OCCN2CCCC2)Nc2nccc(n2)-c2cccc(c2)COC/1", "target": "MAP2K7", "test": "cell-free assay", "setting": "0.1 µM", "endpoint": "remaining signal", "value": "73%"}
{"Structure (SMILES)": "C[C@H]1CN(CC2CCN(c3ccc(C4CCC(=O)NC4=O)cc3F)CC2)CC[C@H]1NS(=O)(=O)c1ccc(Nc2ncc(C(F)(F)F)c(N3CCC[C@](C)(O)C3)n2)c(F)c1 (stereo partly shown)", "target": "CDK1", "test": "protein level, degrader, western blot", "test system": "TOV21G", "endpoint": "Dmax", "value": "40%"}
{"Structure (SMILES)": "COc1ccc2oc(-c3ccc4nc(N)oc4c3)c/c(=N\\c3ccccc3NC(=O)CCN)c2c1", "target": "Proto-oncogene tyrosine-protein kinase Src (SRC, Homo sapiens, UniProt P12931, T341M)", "test": "cell-free assay", "setting": "1 µM", "endpoint": "remaining signal", "value": "90%"}
{"Structure (SMILES)": "CC(C)(C)c1cnc(CSc2cnc(NC(=O)C3CCN(C(=O)CCCCCCCCCN4Cc5cc6c(cc5C4)C(=O)N(C4CCC(=O)NC4=O)C6=O)CC3)s2)o1 (stereo not shown)", "target": "CDK9", "test": "protein level, degrader, western blot", "test system": "TC-71", "setting": "25 nM", "endpoint": "inhibition", "value": "91.8%"}
{"Structure (SMILES)": "C[C@]1(O)CCCN(c2nc(Nc3ccc(S(=O)(=O)N[C@H]4CC[C@H](CN5CCN(c6ccc(C7CCC(=O)NC7=O)cc6F)CC5)CC4)cc3F)ncc2C(F)(F)F)C1 (stereo partly shown)", "target": "CDK1", "test": "protein level, degrader, western blot", "test system": "TOV21G", "endpoint": "Dmax", "value": "82%"}
{"Structure (SMILES)": "CCCCC(=O)Nc1ccc(-c2ccc3ncn(CCC)c(=O)c3c2)cn1", "target": "Serine/threonine-protein kinase Sgk2 (SGK2, Homo sapiens, UniProt Q9HBY8)", "test": "binding, competition with immobilised ligand", "setting": "0.5 µM", "endpoint": "remaining binding", "value": "100%"}
